In ChEMBL document CHEMBL1153867, “Synthesis, biological evaluation and SAR of sulfonamide 4-methoxychalcone derivatives with potential antileishmanial activity” (Eur J Med Chem, 2009):
pIC50: −log10 of the molar value. Active and inactive are the calls of the source. No cut-off for these calls is given here.

What was measured:
Trypanosoma cruzi [1] = assay: Antitrypanosomal activity against Trypanosoma cruzi Y epimastigotes at 500 uM after 72 hrs; format: functional, organism-based
Leishmania braziliensis [2] = assay: Antileishmanial activity against Leishmania braziliensis MHOM/BR/75/M2904 promastigotes after 72 hrs; format: functional, organism-based; conditions: MHOM/BR/75/M2904, 72 h
Summary of the method: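 Exponential-phase promastigotes at 10×10^6/ml in Schneider's medium with 5% FBS were incubated 72 h at 28 °C with compound dilutions from 100 to 1.6. Amphotericin B (31.25–1000 nM) was the positive control and 1% DMSO the negative control. Live parasites were counted in a Neubauer chamber. IC50 came from linear regression, mean ± standard error of three independent triplicate experiments.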

Trypanosoma cruzi [3] = assay: Antitrypanosomal activity against Trypanosoma cruzi epimastigotes at 500 uM after 72 hrs
Leishmania braziliensis [4] = assay: Antileishmanial activity against Leishmania braziliensis MHOM/BR/75/M2904 amastigotes assessed as reduction in intracellular amastigote after 48 hrs; format: functional, organism-based
Summary of the method: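 L. braziliensis axenic amastigotes were made by differentiating stationary-phase promastigotes in Schneider medium with 20% FBS, pH 6.3, at 34 °C for 72 h. J774.A1 cells were infected at 10:1 parasite:cell overnight at 34 °C in RPMI with 20% FBS. Cells were exposed to 1–100 compound for 48 h at 34 °C/5% CO2, Giemsa-stained, and 200 cells counted. Percent inhibition above 25% counted as significant.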

Row | SMILES | pIC50 (Leishmania braziliensis [2]) | Activity (Trypanosoma cruzi [1]) | Activity (Trypanosoma cruzi [3]) | Activity (Leishmania braziliensis [4])
1 | COc1ccc(/C=C/C(=O)c2ccccc2)cc1S(=O)(=O)N(C)C | 5.07 | inactive | inactive | –
2 | COc1ccc(/C=C/C(=O)c2ccccc2)cc1 [4-METHOXY CHALCONE] | 4.78 | – | – | –
3 | COc1ccc(/C=C/C(=O)c2ccccc2)cc1S(=O)(=O)Nc1ccccc1 | 4.16 | inactive | inactive | –
4 | N=C(N)c1ccc(OCCCCCOc2ccc(C(=N)N)cc2)cc1 | 4.71 | – | – | –
5 | COc1ccc(/C=C/C(=O)c2ccccc2)cc1S(=O)(=O)Nc1ccc(Cl)c(Cl)c1 | 5.09 | inactive | inactive | –
6 | COc1ccc(/C=C/C(=O)c2ccccc2)cc1S(=O)(=O)N1CCCC1 | 4.89 | inactive | inactive | –

Stronger by pIC50 (Leishmania braziliensis [2]), values ahead:

Row | pIC50 (Leishmania braziliensis [2]) | SMILES | Activity (Trypanosoma cruzi [1]) | Activity (Trypanosoma cruzi [3]) | Activity (Leishmania braziliensis [4])
7 | 5.12 | COc1ccc(NS(=O)(=O)c2cc(/C=C/C(=O)c3ccccc3)ccc2OC)cc1 | inactive | inactive | –
8 | 5.23 | COc1ccc(/C=C/C(=O)c2ccccc2)cc1S(=O)(=O)N1CCOCC1 | inactive | inactive | –
9 | 5.25 | CCN(CC)S(=O)(=O)c1cc(/C=C/C(=O)c2ccccc2)ccc1OC | inactive | inactive | –
10 | 5.34 | COc1ccc(/C=C/C(=O)c2ccccc2)cc1S(=O)(=O)Nc1ccc(Cl)cc1 | inactive | inactive | –
11 | 5.46 | COc1ccc(/C=C/C(=O)c2ccccc2)cc1S(=O)(=O)NCc1ccccc1 | inactive | inactive | Active
12 | 6.52 | C[C@@H]1[C@H](O)[C@@H](C)/C=C/C=C/C=C/C=C/C=C/C=C/C=C/[C@H](O[C@@H]2O[C@H](C)[C@@H](O)[C@H](N)[C@@H]2O)C[C@@H]2O[C@](O)(C[C@@H](O)C[C@@H](O)[C@H](O)CC[C@@H](O)C[C@@H](O)CC(=O)O[C@H]1C)C[C@H](O)[C@H]2C(=O)O [AMPHOTERICIN B] | – | – | –
